Laboratory results from article PMC6940675 (Molecular Therapy Oncolytics, 2019).
Where no end group is shown, it is not given here.

Assays:
[1] = test system: MCF 7, A375 and U87 cancer cell lines; test: MTT assay, comparison over three cancer cell lines; format: cell-based; conditions: result in words
Procedure, shortened: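 Lines used: MCF-7 (DMEM, 5% FBS) and A375 and U87 (DMEM, 10% FBS, penicillin/streptomycin). Seeded at 5,000 cells/well and grown 24 h. Peptides were diluted from 10 mM stock in medium; PBS served as control; triplicates. After 24 h exposure, MTT was added for 4 h at 37°C. Formazan was dissolved in DMSO and OD read at 550 nm.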

MCF-10A cells [2] = test: PI and Annexin V staining, fluorescent images; format: cell-based, human; conditions: 5.0 μM
Procedure, shortened: (§1)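 MCF-7 (DMEM, 5% FBS) or MCF-10A (DMEM/F12 with horse serum, hydrocortisone, insulin, EGF, cholera toxin) seeded at 2 × 10^4 cells/well in 48-well plates and cultured 24 h. Peptide added, with PBS as negative control. After 1−3 h, Alexa Fluor 488 Annexin V (1:250 v/v) and PI (1:1,000 v/v) were added for 30 min at 37°C. Cells were then imaged by fluorescence microscopy.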

MCF-7 cells = test: PI and Annexin V staining, fluorescent images; format: cell-based; conditions: 5 μM, in comparison with AP1-Z1
Procedure, shortened: as §1

MCF-10A cells [3] = test: Apoptosis assay, flow cytometry Annexin V/PI; format: cell-based, human; conditions: 5 μM, normal breast cell line
Procedure, shortened: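 MCF-10A cells, a normal breast line, grown in DMEM/F12 with 5% horse serum, hydrocortisone, insulin, EGF and cholera toxin. Seeded at 2 × 10^5 cells/mL in 6-well plates and cultured 24 h before peptide exposure; PBS served as negative control. After 1−3 h, cells were washed in cold PBS and set to 1 × 10^6 cells/mL in Annexin-binding buffer. Stained with Alexa Fluor 488 Annexin V plus PI for 10 min at room temperature. Read by flow cytometry, excitation 488 nm, emission 530 and 575 nm.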

HUVECs = test: Anti-angiogenesis assay; format: cell-based, human; conditions: 10.0 μM, 10−12 h, in comparison with the blank control (PBS), one-way ANOVA, Angiogenesis Analyzer for ImageJ
Procedure, shortened: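 HUVECs grown in Medium 200 with low serum growth supplement at 37°C, 5% CO2. Matrigel thawed overnight at 4°C, added to μ-Slide wells and polymerised 30−60 min in a humidified incubator. HUVECs at 1 × 10^5 cells/mL were added and incubated 10−12 h at 37°C, 5% CO2, with a PBS-treated negative control. Tube formation was then imaged by fluorescence microscopy.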

[4] = Circular dichroism spectroscopy; format: physicochemical; conditions: CD, CDNN
Procedure, shortened: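 POPE/POPG (7:3) dried from chloroform under N2 overnight, resuspended in PBS pH 7.4 and extruded through 0.1-μm membranes to form SUVs, used within 6 h. Peptide at 0.5 mM in PBS pH 7.4, alone or with SUVs. Spectra taken at 25°C from 250–190 nm in a 0.1-mm quartz cell, 1-nm steps, 60 nm/min. Each spectrum averaged three scans and was baseline-subtracted. Helix content estimated by CDNN 2.1.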

[5] = test system: breast cancer cell line, MCF-7; test: MTT assay; format: cell-based; conditions: MCF-7, 24-h incubation with peptide, triplicate, OD 550 nm
Procedure, shortened: (§2)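 ATCC cells were maintained at 37°C, 5% CO2: U87 and A375 in DMEM with 10% FBS and 1% penicillin/streptomycin, MCF-7 in DMEM with 5% FBS. They were seeded at 5,000 cells/well and grown 24 h. Peptide came from a 10 mM stock diluted in medium; controls got PBS. MTT (5 mg/mL in PBS, pH 7.4) was added for 4 h, then formazan was dissolved in DMSO.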

[6] = test system: malignant melanoma cell line, A375; test: MTT assay; format: cell-based; conditions: A375, 24-h incubation with peptide, triplicate, OD 550 nm
Procedure, shortened: as §2

[7] = test system: brain glioma cell line, U87; test: MTT assay; format: cell-based; conditions: U87, 24-h incubation with peptide, triplicate, OD 550 nm
Procedure, shortened: as §2

[8] = 0.5 mM peptide in 1× PBS buffer pH 7.4, 25°C, average of three scans

Substance | α helix ratio [4, 8] [%] | IC50 [5] [µM] | IC50 [6] [µM] | IC50 [7] [µM] | other results
FLFKLIPKAIKGLIKAFK [AP1-Z5a] |  |  |  |  | IC50 relative to the other peptides [1]: relatively lower; apoptosis of MCF-10A cells (ANXA5/PI fluorescent images) (MCF-10A cells [2]): no significant change in the apoptosis; apoptosis of MCF-7 cells (ANXA5/PI fluorescent images) (MCF-7 cells): significantly induced the apoptosis; apoptosis of MCF-10A cells (MCF-10A cells [3]): did not significantly promote the apoptosis; angiogenesis (tube formation of HUVECs) (HUVECs): significantly inhibited angiogenesis
FLFKLIKKAIKKLIKAFK [AP1-Z7] | 16.16 |  |  |  | α helix ratio ([4]; 0.5 mM peptide in POPE/POPG (7:3) SUVs in 1× PBS, 3:1 lipid:peptide): 44.95%
FLFKLIKHAIKGLIKAFK-NH2 [AP1-Z5b] |  | 1.04 | 2.61 | 3.12 | 
FLFSLIKHAIKGLISAFK [AP1-Z3a] | 24.28 |  |  |  | 
FLFSLIPHAISGLISAFK-NH2 [AP1-Z1] |  | 7.22 | 9.48 | 10.2 | 
